Source: ChEMBL document CHEMBL4819084, “Discovery of 3,5-dimethylisoxazole derivatives as novel, potent inhibitors for bromodomain and extraterminal domain (BET) family” (Bioorg Med Chem, 2021)
Active and inactive are the calls of the source. The rule behind the calls is not given here.

Legend:
[1] = test system: U-266; assay: Induction of apoptosis in human U-266 cells assessed as early apoptotic cells at 2 uM incubated for 48 hrs by Annexin-V/FITC and PI staining based flow cytometry analysis (reference value: 1.36 %); type: functional
How it was run: (§1)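 U266 cells seeded at 1 × 10⁵ per 2 mL well in six-well plates and exposed to 1, 2 or 8 μM for 48 h. Cells collected, washed twice in cold PBS and resuspended in binding buffer. Annexin V-FITC added for 15 min, then PI for 5 min, both at 37 °C in the dark. Analysed by flow cytometry.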

[2] = test system: U-266; assay: Induction of apoptosis in human U-266 cells assessed as late apoptotic cells at 2 uM incubated for 48 hrs by Annexin-V/FITC and PI staining based flow cytometry analysis (reference value: 0.032 %); type: functional; how it was run: as §1
[3] = test system: U-266; assay: Induction of apoptosis in human U-266 cells assessed as early apoptotic cells at 1 uM incubated for 48 hrs by Annexin-V/FITC and PI staining based flow cytometry analysis (reference value: 1.36 %); type: functional; how it was run: as §1
[4] = test system: CT26; assay: Antiproliferative activity against […] assessed as inhibition of cell proliferation incubated for 48 hrs by MTT assay; type: functional, cell-based; settings: Mus musculus, CT26, 48 h
How it was run: (§2)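 Cryopreserved cells thawed at 37 °C, cultured one day, then seeded at 5000–10,000 cells/well in 96-well plates and left overnight to attach. Compound added at a single concentration or as a gradient series and incubated 48 h. MTT solution added and absorbance read.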

[5] = test system: U-266; assay: Antiproliferative activity against human U-266 cells assessed as inhibition of cell proliferation incubated for 48 hrs by MTT assay; type: functional, cell-based; settings: U-266, 48 h; how it was run: as §2
[6] = test system: U-266; assay: Induction of apoptosis in human U-266 cells assessed as necrotic cells at 8 uM incubated for 48 hrs by Annexin-V/FITC and PI staining based flow cytometry analysis (reference value: 5.99 %); type: functional; how it was run: as §1
[7] = Cytotoxicity against human MCF-10A cells assessed as inhibition of cell proliferation at 2 uM incubated for 48 hrs by MTT assay; type: cell-based; how it was run: as §2
[8] = test system: U-266; assay: Induction of apoptosis in human U-266 cells assessed as necrotic cells at 2 uM incubated for 48 hrs by Annexin-V/FITC and PI staining based flow cytometry analysis (reference value: 5.99 %); type: functional; how it was run: as §1
[9] = test system: HepG2; assay: Antiproliferative activity against human HepG2 cells assessed as inhibition of cell proliferation at 2 uM incubated for 48 hrs by MTT assay relative to control; type: functional; how it was run: as §2
[10] = target: T1, Bromodomain-containing protein 4 (Homo sapiens, UniProt O60885); assay: Inhibition of BRD4-BD1 (unknown origin) preincubated for 15 mins followed by substrate addition and measured after 1 hr
[11] = test system: U-266; assay: Induction of apoptosis in human U-266 cells assessed as late apoptotic cells at 8 uM incubated for 48 hrs by Annexin-V/FITC and PI staining based flow cytometry analysis (reference value: 0.032 %); type: functional; how it was run: as §1
[12] = test system: U-266; assay: Induction of cell cycle arrest in human U-266 cells assessed as increase in accumulation at G0/G1 phase at 1 to 2 uM incubated for 48 hrs by PI staining based flow cytometry analysis; type: functional; settings: dose 1-2 µM
How it was run: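 U266 cells seeded at 1 × 10⁵ per 2 mL well in six-well plates and treated at 1 and 2 μM for 48 h. Cells harvested, fixed in 70% ethanol on ice for 30 min and washed in PBS. Stained with PI (0.05 mg/mL) plus RNaseA (0.5 mg/mL) for 30 min at room temperature in the dark, then analysed by flow cytometry for cycle distribution.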

[13] = test system: U-266; assay: Induction of apoptosis in human U-266 cells assessed as nucleus condensation at 1 to 8 uM incubated for 48 hrs by DAPI staining based fluorescence microscopic analysis; type: functional, cell-based; settings: dose 1-8 µM
How it was run: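 U266 cells plated at 20000 cells/well in 12-well plates overnight, then treated at 1, 2 and 8 μM for 48 h. After a PBS wash, cells were stained with DAPI for 5 min, washed again and imaged under a fluorescence microscope for nuclear condensation.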

[14] = test system: U-266; assay: Induction of apoptosis in human U-266 cells assessed as viable cells at 8 uM incubated for 48 hrs by Annexin-V/FITC and PI staining based flow cytometry analysis (reference value: 92.6 %); type: functional; settings: read-out: Activity; how it was run: as §1
[15] = test system: HCT-116; assay: Antiproliferative activity against human HCT-116 cells assessed as inhibition of cell proliferation at 2 uM incubated for 48 hrs by MTT assay relative to control; type: functional; how it was run: as §2
[16] = test system: U-266; assay: Induction of apoptosis in human U-266 cells assessed as necrotic cells at 1 uM incubated for 48 hrs by Annexin-V/FITC and PI staining based flow cytometry analysis (reference value: 5.99 %); type: functional; how it was run: as §1
[17] = test system: U-266; assay: Induction of apoptosis in human U-266 cells assessed as viable cells at 2 uM incubated for 48 hrs by Annexin-V/FITC and PI staining based flow cytometry analysis (reference value: 92.6 %); type: functional; settings: read-out: Activity; how it was run: as §1
[18] = test system: MCF7; assay: Antiproliferative activity against human MCF7 cells assessed as inhibition of cell proliferation at 2 uM incubated for 48 hrs by MTT assay relative to control; type: functional; how it was run: as §2
[19] = test system: CT26; assay: Antiproliferative activity against […] assessed as inhibition of cell proliferation at 2 uM incubated for 48 hrs by MTT assay relative to control; type: functional; settings: Mus musculus; how it was run: as §2
[20] = test system: U-266; assay: Induction of apoptosis in human U-266 cells incubated for 48 hrs by Annexin-V/FITC and PI staining based flow cytometry analysis; type: functional, cell-based; settings: dose 1-8 µM; how it was run: as §1
[21] = test system: U-266; assay: Induction of apoptosis in human U-266 cells assessed as late apoptotic cells at 1 uM incubated for 48 hrs by Annexin-V/FITC and PI staining based flow cytometry analysis (reference value: 0.032 %); type: functional; how it was run: as §1
[22] = test system: U-266; assay: Induction of apoptosis in human U-266 cells assessed as viable cells at 1 uM incubated for 48 hrs by Annexin-V/FITC and PI staining based flow cytometry analysis (reference value: 92.6 %); type: functional; settings: read-out: Activity; how it was run: as §1
[23] = test system: HepG2; assay: Antiproliferative activity against human HepG2 cells assessed as inhibition of cell proliferation incubated for 48 hrs by MTT assay; type: functional, cell-based; settings: HepG2, 48 h; how it was run: as §2
[24] = test system: U-266; assay: Antiproliferative activity against human U-266 cells assessed as inhibition of cell proliferation at 0.1 uM incubated for 48 hrs by MTT assay relative to control; type: functional; how it was run: as §2
[25] = test system: U-266; assay: Induction of apoptosis in human U-266 cells assessed as early apoptotic cells at 8 uM incubated for 48 hrs by Annexin-V/FITC and PI staining based flow cytometry analysis (reference value: 1.36 %); type: functional; how it was run: as §1
[26] = target: T1, Bromodomain-containing protein 4; assay: Potency index, ratio of 6-(3,5-Dimethylisoxazol-4-yl)-1-methyl-4-phenyl-3,4-dihydroquinazolin-2(1H)-one IC50 to test compound IC50 for inhibition of BRD4-BD1 (unknown origin)

Compound `Cc1noc(C)c1-c1ccc2c(c1)C(c1ccccc1)N(CCCCN1CCN(c3ccc4nnc(Cl)n4n3)CC1)C(=O)N2C` (stereo unspecified) has an Activity [1] of 14.8%, an Activity [2] of 2.91% and an Activity [3] of 13.2%. The IC50 [4] was 15.8 µM, the IC50 [5] was 2.11 µM and the Activity [6] was 5.11%. The inhibition at 48 h, 2 µM [7] was 11.6%, the Activity [8] was 4.6% and the inhibition at 2 µM [9] was 46.7%. For the same compound, the IC50 [10] was 0.003 µM, the Activity [11] was 6.75% and the Activity [12] was “Active”. For the same compound, the Activity [13] was “Active”, the viability at 8 µM [14] was 65.4% and the inhibition at 2 µM [15] was 61.8%. It also gave an Activity [16] of 3.06%, a viability at 2 µM [17] of 77.6% and an inhibition at 2 µM [18] of 35.5%. For the same compound, the inhibition at 2 µM [19] was 41%, the Activity [20] was “Dose-Dependent Effect” and the Activity [21] was 1.23%. The viability at 1 µM [22] was 82.6%, the IC50 [23] was 16.7 µM and the inhibition at 0.1 µM [24] was 52.3%. It also gave an Activity [25] of 22.7% and a Ratio IC50 [26] of 8.
